# In ChEMBL document CHEMBL1828575, “Design, synthesis and antiproliferative activities of biarylolefins based on polyhydroxylated and carbohydrate scaffolds” (Eur J Med Chem, 2011):
# The source made the active and inactive calls. The rule behind the calls is not given here.
# What was measured:
# PC-3 [1] = assay: Cytotoxicity against human PC3 cells at 10^-6 M after 72 hrs by MTS assay; assay type: functional; details: PC-3, 72 h, read-out: GI
# In short: (§1)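 Preliminary screen at 10^-5 and 10^-6 M. Cells were grown in RPMI with 10% fetal calf serum plus penicillin, streptomycin and fungizone under 5% CO₂, plated in 96-well plates, and dosed 24 h later from DMSO stocks (1% DMSO final, same in controls). After 72 h, MTS was added for 3 h at 37 °C and absorbance read at 490 nm. Inhibition was calculated as (1 − OD treated/OD control) × 100, in triplicate.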
# SF-268 [2] = assay: Cytotoxicity against human SF268 cells at 10^-6 M after 72 hrs by MTS assay; assay type: functional; details: SF-268, 72 h, read-out: GI; in short: as §1
# SK-OV-3 [3] = assay: Cytotoxicity against human SKOV3 cells at 10^-6 M after 72 hrs by MTS assay; assay type: functional; details: SK-OV-3, 72 h, read-out: GI; in short: as §1
# OVCAR-8 [4] = assay: Cytotoxicity against human OVCAR8 cells at 10^-6 M after 72 hrs by MTS assay; assay type: functional; details: OVCAR-8, 72 h, read-out: GI; in short: as §1
# MIA PaCa-2 [5] = assay: Cytotoxicity against human MIAPaCa2 cells at 10^-6 M after 72 hrs by MTS assay; assay type: functional; details: MIA PaCa-2, 72 h, read-out: GI
# HL-60 [6] = assay: Cytotoxicity against human HL60 cells at 10^-6 M after 72 hrs by MTS assay; assay type: functional; details: HL-60, 72 h, read-out: GI
# In short: (§2)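 Cells grown in RPMI with 10% fetal calf serum, penicillin, streptomycin and fungizone under 5% CO₂. Plated in 96-well plates and dosed 24 h later with compound in DMSO (1% final DMSO; controls got DMSO alone). After 72 h, MTS was added for 3 h at 37 °C and A490 read. Inhibition = (1 − OD treated/OD control) × 100, in triplicate.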
# [7] = Cytotoxicity against human HL60R cells at 10^-6 M after 72 hrs by MTS assay; assay type: functional; details: read-out: GI; in short: as §2
# K562 [8] = assay: Cytotoxicity against human K562 cells at 10^-6 M after 72 hrs by MTS assay; assay type: functional; details: K562, 72 h, read-out: GI; in short: as §2
# HCT-116 [9] = assay: Cytotoxicity against human HCT116 cells at 10^-5 M after 72 hrs by MTS assay; assay type: functional; details: HCT-116, 72 h, read-out: GI; in short: as §2
# HT-29 [10] = assay: Cytotoxicity against human HT-29 cells at 10^-5 M after 72 hrs by MTS assay; assay type: functional; details: HT-29, 72 h, read-out: GI; in short: as §2
# HCT-15 [11] = assay: Cytotoxicity against human HCT15 cells at 10^-5 M after 72 hrs by MTS assay; assay type: functional; details: HCT-15, 72 h, read-out: GI; in short: as §2
# MCF7 [12] = assay: Cytotoxicity against human MCF7 cells at 10^-5 M after 72 hrs by MTS assay; assay type: functional; details: MCF7, 72 h, read-out: GI
# [13] = Cytotoxicity against human MDA231 cells at 10^-5 M after 72 hrs by MTS assay; assay type: functional; details: MDA-MB-231, 72 h, read-out: GI; in short: as §1
# A549 [14] = assay: Cytotoxicity against human A549 cells at 10^-5 M after 72 hrs by MTS assay; assay type: functional; details: A549, 72 h, read-out: GI; in short: as §2
# PC-3 [15] = assay: Cytotoxicity against human PC3 cells at 10^-5 M after 72 hrs by MTS assay; assay type: functional; details: PC-3, 72 h, read-out: GI; in short: as §1
# SF-268 [16] = assay: Cytotoxicity against human SF268 cells at 10^-5 M after 72 hrs by MTS assay; assay type: functional; details: SF-268, 72 h, read-out: GI; in short: as §1
# SK-OV-3 [17] = assay: Cytotoxicity against human SKOV3 cells at 10^-5 M after 72 hrs by MTS assay; assay type: functional; details: SK-OV-3, 72 h, read-out: GI; in short: as §1
# OVCAR-8 [18] = assay: Cytotoxicity against human OVCAR8 cells at 10^-5 M after 72 hrs by MTS assay; assay type: functional; details: OVCAR-8, 72 h, read-out: GI; in short: as §1
# MIA PaCa-2 [19] = assay: Cytotoxicity against human MIAPaCa2 cells at 10^-5 M after 72 hrs by MTS assay; assay type: functional; details: MIA PaCa-2, 72 h, read-out: GI
# HL-60 [20] = assay: Cytotoxicity against human HL60 cells at 10^-5 M after 72 hrs by MTS assay; assay type: functional; details: HL-60, 72 h, read-out: GI; in short: as §2
# [21] = Cytotoxicity against human HL60R cells at 10^-5 M after 72 hrs by MTS assay; assay type: functional, HL-60; details: read-out: GI; in short: as §2
# K562 [22] = assay: Cytotoxicity against human K562 cells at 10^-5 M after 72 hrs by MTS assay; assay type: functional; details: K562, 72 h, read-out: GI; in short: as §2
# Ovis aries = species on record: Ovis aries; assay: Inhibition of sheep brain tubulin polymerization at 10 uM
# In short: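 Microtubule protein from sheep brain, purified by two assembly/disassembly cycles (37 °C/0 °C), in 100 mM MES pH 6.6, 1 mM EGTA, 0.5 mM MgCl₂. Compounds in DMSO were tested at a single concentration, with incubation at 37 °C for 10 min and then 0 °C for 5 min before measuring assembly rate, following a modified Guénard protocol.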
# HCT-116 [23] = assay: Cytotoxicity against human HCT116 cells at 10^-6 M after 72 hrs by MTS assay; assay type: functional; details: HCT-116, 72 h, read-out: GI; in short: as §2
# HT-29 [24] = assay: Cytotoxicity against human HT-29 cells at 10^-6 M after 72 hrs by MTS assay; assay type: functional; details: HT-29, 72 h, read-out: GI; in short: as §2
# HCT-15 [25] = assay: Cytotoxicity against human HCT15 cells at 10^-6 M after 72 hrs by MTS assay; assay type: functional; details: HCT-15, 72 h, read-out: GI; in short: as §2
# MCF7 [26] = assay: Cytotoxicity against human MCF7 cells at 10^-6 M after 72 hrs by MTS assay; assay type: functional; details: MCF7, 72 h, read-out: GI
# [27] = Cytotoxicity against human MDA231 cells at 10^-6 M after 72 hrs by MTS assay; assay type: functional; details: MDA-MB-231, 72 h, read-out: GI; in short: as §1
# A549 [28] = assay: Cytotoxicity against human A549 cells at 10^-6 M after 72 hrs by MTS assay; assay type: functional; details: A549, 72 h, read-out: GI; in short: as §2
# [29] = Cytotoxicity against human NCI60 cells assessed as cellular growth at 10 uM after 48 hrs by SRB assay relative to untreated control; assay type: functional
# In short: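 NCI-60 panel lines grown in RPMI 1640 with 5% FBS and 2 mM L-glutamine. Plated at 5000–40,000 cells/well and preincubated 24 h at 37 °C, 5% CO₂, with time-zero plates fixed in TCA. Compounds, dissolved in DMSO and diluted in medium, were applied for 48 h. Cells were TCA-fixed (10% final for adherent, 16% for suspension) and stained with 0.4% SRB in 1% acetic acid. Dye was solubilised in 10 mM Tris base and read at 515 nm; growth was expressed as a percentage of untreated control.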
compound,measurement,setting,value
COc1cc(C(=C(COC(C)=O)COC(C)=O)c2cc(OC)c(OC)c(OC)c2)cc(OC)c1OC,inhibition of growth at 1 µM,PC-3 [1],7%
same,inhibition of growth at 1 µM,SF-268 [2],26%
same,inhibition of growth at 1 µM,SK-OV-3 [3],8%
same,inhibition of growth at 1 µM,OVCAR-8 [4],0%
same,inhibition of growth at 1 µM,MIA PaCa-2 [5],0%
same,inhibition of growth at 1 µM,HL-60 [6],15%
same,inhibition of growth at 1 µM,[7],11%
same,inhibition of growth at 1 µM,K562 [8],12%
same,inhibition of growth at 10 µM,HCT-116 [9],17%
same,inhibition of growth at 10 µM,HT-29 [10],4%
same,inhibition of growth at 10 µM,HCT-15 [11],48%
same,inhibition of growth at 10 µM,MCF7 [12],44%
same,inhibition of growth at 10 µM,[13],69%
same,inhibition of growth at 10 µM,A549 [14],22%
same,inhibition of growth at 10 µM,PC-3 [15],44%
same,inhibition of growth at 10 µM,SF-268 [16],53%
same,inhibition of growth at 10 µM,SK-OV-3 [17],23%
same,inhibition of growth at 10 µM,OVCAR-8 [18],24%
same,inhibition of growth at 10 µM,MIA PaCa-2 [19],10%
same,inhibition of growth at 10 µM,HL-60 [20],39%
same,inhibition of growth at 10 µM,[21],36%
same,inhibition of growth at 10 µM,K562 [22],29%
same,tubulin polymerization inhibition call (active/not active),Ovis aries,inactive
same,inhibition of growth at 1 µM,HCT-116 [23],0%
same,inhibition of growth at 1 µM,HT-29 [24],0%
same,inhibition of growth at 1 µM,HCT-15 [25],19%
same,inhibition of growth at 1 µM,MCF7 [26],5%
same,inhibition of growth at 1 µM,[27],0%
same,inhibition of growth at 1 µM,A549 [28],0%
COc1cc(/C(=C2\O[C@@H]([C@H](O)CO)[C@H]3OC(C)(C)O[C@@H]23)c2ccc3ccccc3c2)cc(OC)c1OC,Activity,[29],96%
COc1cc(C(=C(CO)CO)c2cc(OC)c(OC)c(OC)c2)cc(OC)c1OC,inhibition of growth at 1 µM,PC-3 [1],18%
same,inhibition of growth at 1 µM,SF-268 [2],13%
same,inhibition of growth at 1 µM,SK-OV-3 [3],13%
same,inhibition of growth at 1 µM,OVCAR-8 [4],0%
same,inhibition of growth at 1 µM,MIA PaCa-2 [5],0%
same,inhibition of growth at 1 µM,HL-60 [6],17%
same,inhibition of growth at 1 µM,[7],17%
same,inhibition of growth at 1 µM,K562 [8],4%
same,inhibition of growth at 10 µM,HCT-116 [9],0%
same,inhibition of growth at 10 µM,HT-29 [10],0%
same,inhibition of growth at 10 µM,HCT-15 [11],22%
same,inhibition of growth at 10 µM,MCF7 [12],31%
same,inhibition of growth at 10 µM,[13],42%
same,inhibition of growth at 10 µM,A549 [14],13%
same,inhibition of growth at 10 µM,PC-3 [15],26%
same,inhibition of growth at 10 µM,SF-268 [16],35%
same,inhibition of growth at 10 µM,SK-OV-3 [17],14%
same,inhibition of growth at 10 µM,OVCAR-8 [18],0%
same,inhibition of growth at 10 µM,MIA PaCa-2 [19],0%
same,inhibition of growth at 10 µM,HL-60 [20],40%
same,inhibition of growth at 10 µM,[21],0%
same,inhibition of growth at 10 µM,K562 [22],25%
same,tubulin polymerization inhibition call (active/not active),Ovis aries,inactive
same,inhibition of growth at 1 µM,HCT-116 [23],6%
same,inhibition of growth at 1 µM,HT-29 [24],0%
same,inhibition of growth at 1 µM,HCT-15 [25],8%
same,inhibition of growth at 1 µM,MCF7 [26],8%
same,inhibition of growth at 1 µM,[27],0%
same,inhibition of growth at 1 µM,A549 [28],0%
COc1cc(C(=C(CO)CO)c2ccc3c(c2)OCO3)cc(OC)c1OC,tubulin polymerization inhibition call (active/not active),Ovis aries,inactive
COc1ccc(C(=C(COC(C)=O)COC(C)=O)c2cc(OC)c(OC)c(OC)c2)cc1O[Si](C)(C)C(C)(C)C,tubulin polymerization inhibition call (active/not active),Ovis aries,inactive
COc1cc(/C(=C2\O[C@@H]([C@H](O)CO)[C@H]3OC(C)(C)O[C@@H]23)c2cccc(N)c2)cc(OC)c1OC,Activity,[29],103%
same,tubulin polymerization inhibition call (active/not active),Ovis aries,inactive
COc1cc(C(=C2O[C@@H]([C@H](O)CO)[C@H]3OC(C)(C)O[C@@H]23)c2cc(OC)c(OC)c(OC)c2)cc(OC)c1OC,Activity,[29],103%
